Data on 96 compounds can be found in ChEMBL document CHEMBL4513216, “Probing the Open Global Health Chemical Diversity Library for Multistage-Active Starting Points for Next-Generation Antimalarials” (ACS Infect Dis, 2020).

The series is described as follows: Toxicity liver stage against HepG2, at 10uM. In kind it is cell-based. On the set-up: test concentration 10 uM, cell line HepG2-A16-CD81EGFP. The settings on record: human, HepG2-A16-CD81EGFP cells; read-out: INHIBITION
The procedure, abridged:
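Uninfected HepG2-A16-CD81EGFP cells, 3 × 10^3 per well, 1536-well, plated on prespotted compound at 10 μM final, parasite-free screening media added to match infected plates; puromycin 10 μM positive, DMSO 0.5% negative; run in parallel with 48 h PbLuc assay at 37 °C, 5% CO2; viability by CellTiter-Glo luminescence, normalized to controls.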
For `COc1cccc(S(=O)(=O)N2CCCCC2CCN2CCCC2=O)c1` (stereo unspecified), the cytotoxicity at 10 µM came out at 7.12%.

Turning to `Cc1nc(CN2CCCn3cnc(COC(C)C)c3C2)cs1`, the cytotoxicity at 10 µM is -73.4%.

On to `Cc1cnn(CC2CN(CCCc3nc4ccccc4o3)CCO2)c1` (stereo unspecified), for which the cytotoxicity at 10 µM is -2.45%.

For `c1csc(CN2CCC3(CCOCC3COCC3CC3)CC2)n1` (stereo unspecified), the cytotoxicity at 10 µM worked out at 5.02%.

For `COCCC1(CNC(=O)NCC2CCC2)CCC1`, the cytotoxicity at 10 µM is -10.1%.

With `Cc1nsc(NC2CCN(c3ccccc3OC(F)F)C2=O)n1` (stereo unspecified), the cytotoxicity at 10 µM amounted to 2.14%.

Turning to `CCc1ncc(CN(CCc2ccccc2)Cc2cccs2)cn1`, the cytotoxicity at 10 µM was determined as 2.44%.

Turning to `COc1cc(C(=O)N2CCCC(CNS(C)(=O)=O)C2)ccc1C` (stereo unspecified), the cytotoxicity at 10 µM was -21.6%.

Consider `Cn1cc(CN2CCc3onc(COCC4CC4)c3C2)cn1`, for which the cytotoxicity at 10 µM stood at 6.35%.

As for `N#Cc1c(SCCN2CCOCC2)sc2c(O)cc(O)nc12`, the cytotoxicity at 10 µM was -7.5%.

Regarding `CNC(=O)CS(=O)(=O)C1CCN(S(=O)(=O)c2c(F)cccc2F)CC1`, the cytotoxicity at 10 µM was -22%.

`CC(=O)N1CCC(N[C@@H]2CO[C@H](CNC(=O)C3CCCC3)[C@H]2O)CC1`: the cytotoxicity at 10 µM is -2.17%.

Turning to `CCNS(=O)(=O)c1ccc2c(c1)c(=O)n(CC)c(=O)n2CC`, the cytotoxicity at 10 µM was 10.4%.

Take `COc1cccc(NC(=O)C(C)Cn2cc(Cl)cn2)c1` (stereo unspecified): the cytotoxicity at 10 µM was -1.47%.

Consider `CC(C)N1CCc2ncn(C)c2C1C(=O)N1CCOCC1` (stereo unspecified), for which the cytotoxicity at 10 µM turned out to be 10.9%.

As for `O=C(O)C1CC2(CCN(c3nccc4ccccc34)CC2)CN1` (stereo unspecified), the cytotoxicity at 10 µM was -2.65%.

For the compound `O=C(c1ccoc1)N1CCCC2(CCC(=O)N2Cc2cccnc2)C1` (stereo unspecified), the cytotoxicity at 10 µM was -4.41%.

With `Cc1cc(C)cc(NC(=O)N(CCC#N)CCCN(C)C)c1`, the cytotoxicity at 10 µM was -49.3%.

For the compound `CC(C1CCN(Cc2ccc(N(C)C)nc2)CC1)N1CCOCC1` (stereo unspecified), the cytotoxicity at 10 µM is 6.06%.

In the case of `O=C(CCC(=O)N1CCC(OCc2cccnc2)CC1)c1ccccc1`, the cytotoxicity at 10 µM is -3.33%.

Turning to `Cc1ccc(NC(=O)Cn2ncc(SCC(N)=O)c(Cl)c2=O)cc1`, the cytotoxicity at 10 µM was -16.9%.

Regarding `O=C1CSc2ccccc2N1Cc1noc(C2CCCO2)n1` (stereo unspecified), the cytotoxicity at 10 µM was found to be 8.35%.

Turning to `O=C(Cn1nc(-c2ccc(F)cc2)oc1=O)Nc1ccccc1`, the cytotoxicity at 10 µM stood at 0.967%.

In the case of `CS(=O)(=O)Nc1cccc(CNC(=O)CCC(=O)c2cccs2)c1`, the cytotoxicity at 10 µM is 1.73%.

With `CN(C)C(=O)CCCNc1ncc2c(n1)CCN2c1ccccc1`, the cytotoxicity at 10 µM amounted to 2.29%.

For the compound `CC(NC(=O)N(C)CCCOc1ccccc1)c1nncn1C` (stereo unspecified), the cytotoxicity at 10 µM is -5.4%.

For `CNc1cc(N2CCCC2CNCc2cccnc2C)ncn1` (stereo unspecified), the cytotoxicity at 10 µM came out at 0.759%.

Turning to `COCc1ccc(CN2CCC(O)(Cn3ccc4ncccc43)CC2)o1`, the cytotoxicity at 10 µM worked out at 4.45%.

As for `CC(C)(C)OC(=O)N[C@@H]1C[C@@H](O)CN(C(=O)c2ccc(F)cc2)C[C@H]1O`, the cytotoxicity at 10 µM worked out at 2.57%.

Regarding `Cc1ccc([C@@H]2CN(S(=O)(=O)N3CCC(C)CC3)C[C@H]2N(C)C)cc1`, the cytotoxicity at 10 µM is -3.59%.

Consider `CC(C)C1Nc2ccccc2C(=O)N1CC(=O)Nc1nc2c(s1)CCC2` (stereo unspecified), for which the cytotoxicity at 10 µM was determined as 2.31%.

Regarding `Cc1nc(CO[C@H]2CN(C(=O)c3cccn3C)[C@@H]3COC[C@H]23)cs1`, the cytotoxicity at 10 µM was -112%.

With `CC(=O)NCC[C@H]1CC(C)(C)Oc2ccccc21`, the cytotoxicity at 10 µM is -0.363%.

With `Cc1cc(C(=O)N2CCN(c3nc4c(C(C)C)cccc4s3)CC2)no1`, the cytotoxicity at 10 µM stood at 16.7%.

As for `CC(C)c1noc(CN(C)C(=O)c2ccccc2-c2nc[nH]n2)n1`, the cytotoxicity at 10 µM was found to be 10.4%.

For `CCc1noc(CN(CC)Cc2cc3ccc(F)cc3[nH]c2=O)n1`, the cytotoxicity at 10 µM amounted to 2.24%.

Regarding `C[C@@H]1C[C@H](C(F)(F)F)n2nc(C3CCN(S(C)(=O)=O)CC3)cc2N1`, the cytotoxicity at 10 µM is -16.9%.

In the case of `OC1(CN2CCC(Cc3ncccn3)CC2)CCOCC1`, the cytotoxicity at 10 µM was 16.6%.

For `COc1ccc(C(=O)Nc2n[nH]c(C3CCCO3)n2)cc1` (stereo unspecified), the cytotoxicity at 10 µM was -2.46%.

As to `CCc1nc(CCNC(=O)NC2CCC(=O)N(C)C2)sc1C` (stereo unspecified), the cytotoxicity at 10 µM amounted to 2.78%.

With `O=C(c1ccccc1)N1Cc2nccn2CC(Cn2ncccc2=O)C1` (stereo unspecified), the cytotoxicity at 10 µM amounted to 10.4%.

In the case of `O=C(C1CCS(=O)(=O)C1)N1CCC(=Cc2cccc(F)c2)CC1` (stereo unspecified), the cytotoxicity at 10 µM was 10.6%.

On to `COc1ccc(-n2nc(C3CC3)nc2CCn2cnnn2)cc1`, for which the cytotoxicity at 10 µM is -2.88%.

On to `CNC(=O)Cc1ccccc1NC(=O)C1CCN(C2CCCCC2)C1` (stereo unspecified), for which the cytotoxicity at 10 µM is -0.355%.

As for `Cn1cc(C(=O)N2CCCC(Cc3cccc4ncccc34)C2)cn1` (stereo unspecified), the cytotoxicity at 10 µM was 4.88%.

Consider `N[C@@H]1c2ccccc2C2(CCN(c3ncccc3C(F)(F)F)CC2)[C@H]1O`, for which the cytotoxicity at 10 µM stood at 0.106%.

As for `COCCN(C)C[C@@H]1CN(C(=O)c2c(F)ccc(OC)c2F)C[C@@H]1CO`, the cytotoxicity at 10 µM is 0.45%.

With `Cc1nnc(CCNC(=O)Nc2ccc(S(C)(=O)=O)cc2)[nH]1`, the cytotoxicity at 10 µM turned out to be 7.91%.

Turning to `Cc1ccc(CN(C)Cc2cnc(N3CCOCC3)s2)o1`, the cytotoxicity at 10 µM was -8.46%.

For the compound `CN(Cc1nnc(C2CC2)n1C)S(=O)(=O)Cc1ccccc1F`, the cytotoxicity at 10 µM came to 16.8%.

`CCCOc1ccc(C(=O)N2CC[C@@H]3CC[C@H](C2)N3)cc1Cl`: the cytotoxicity at 10 µM was -6.94%.

Turning to `Cc1ncsc1C(=O)N(C)Cc1cccc(Cl)c1`, the cytotoxicity at 10 µM is -1.27%.

Consider `Cc1nc(C(C)C)sc1C(C)N(C)C(=O)c1ccc(=O)n(C)c1` (stereo unspecified), for which the cytotoxicity at 10 µM was 1.46%.

On to `Cc1noc(C)c1CSc1nc(=O)ccn1C(C)C`, for which the cytotoxicity at 10 µM came to 5.95%.

Consider `CC(C)NC(=O)O[C@H]1COCCN(c2nc3ccccc3s2)C1`, for which the cytotoxicity at 10 µM is -1.27%.

As for `O=C1[C@H]2CN(C3CCOCC3)C[C@H]2CN1Cc1cccnc1`, the cytotoxicity at 10 µM is -127%.

For the compound `O=C(Nc1ccnc(OC2CCOC2)c1)c1ccc(F)cc1Cl` (stereo unspecified), the cytotoxicity at 10 µM amounted to 3.44%.

For `Cc1ccc(CN2Cc3nnn(C)c3C(COCc3ccccn3)C2)s1` (stereo unspecified), the cytotoxicity at 10 µM turned out to be 7.8%.

Take `Cc1ccc(-c2noc(C(C)NS(C)(=O)=O)n2)cc1` (stereo unspecified): the cytotoxicity at 10 µM was -9.24%.

For the compound `Cn1cc(CN2CCC3(CC2)CN(C(=O)c2cnccn2)CCO3)cn1`, the cytotoxicity at 10 µM is -5.49%.

In the case of `Cc1cnn(CC(=O)N2CCC3(CCC(=O)N(C4CCCC4)C3)CC2)c1`, the cytotoxicity at 10 µM came to 3.03%.

With `C/N=C1\c2cc3cc(OC)ccc3n2CCN1Cc1ccccc1`, the cytotoxicity at 10 µM came out at 80.4%.

In the case of `Fc1ccc(CN2CCc3ncnc(C4CC4)c3CC2)cc1`, the cytotoxicity at 10 µM is -147%.

As to `CCOCCCNC(=O)C1(C)CCC(=O)N1c1ccccc1F` (stereo unspecified), the cytotoxicity at 10 µM is -4.42%.

For `CCn1c(C2CCCN(Cc3nccn3CCOC)C2)nn(C)c1=O` (stereo unspecified), the cytotoxicity at 10 µM was 7.3%.

Turning to `c1cc(C2CC2)n2cnc(C3CN(Cc4ccncc4)CCO3)c2c1` (stereo unspecified), the cytotoxicity at 10 µM turned out to be 6.59%.

On to `NC(=O)c1cnc(NCC(=O)NCc2ccccc2)c(Cl)c1`, for which the cytotoxicity at 10 µM amounted to 3.89%.

On to `CCc1cc(-c2cc[nH]n2)nc(N2CCCC2)n1`, for which the cytotoxicity at 10 µM stood at 0.255%.

For `CCNC(=O)N1CCc2ccc(NC(=O)NCC3CC3)cc21`, the cytotoxicity at 10 µM amounted to 3.53%.

`CC(=O)N1CCCC1c1ccc(C(=O)N2CCOCC2)s1` (stereo unspecified): the cytotoxicity at 10 µM worked out at 6.92%.

Regarding `COC(=O)CCN1CCC(NC(=O)OC(C)(C)C)CC1`, the cytotoxicity at 10 µM amounted to 14.7%.

On to `Clc1ccc(CN2CCCCC2Cn2cncn2)c2ncccc12` (stereo unspecified), for which the cytotoxicity at 10 µM was -4.66%.

`O=C(C1CCOc2ccccc21)N1CCOc2cccc(F)c21` (stereo unspecified): the cytotoxicity at 10 µM was determined as 4.52%.

As to `NCC1CCC(C(NC(=O)c2ccccc2)c2ccccn2)CC1` (stereo unspecified), the cytotoxicity at 10 µM amounted to 0%.

As for `c1ccc(Cn2ccnc2CNCC2CCCN2c2cccnn2)cc1` (stereo unspecified), the cytotoxicity at 10 µM is -9.86%.

Consider `O=c1[nH]c(C2CCOC2)nc2ccc(Br)cc12` (stereo unspecified), for which the cytotoxicity at 10 µM worked out at 7.85%.

As to `CCNC(=O)[C@@H]1C[C@@H](NC(=O)c2ccc(C)s2)CN1Cc1ccccn1`, the cytotoxicity at 10 µM was -3.73%.

As for `COc1ccc(CN(C(=O)C2CCCO2)c2ccncc2)cc1` (stereo unspecified), the cytotoxicity at 10 µM came out at 1.86%.

In the case of `c1ccc(N2CCCC3(CCN(Cc4ccsc4)C3)C2)nc1` (stereo unspecified), the cytotoxicity at 10 µM was -14%.

Take `COCC(C)N(C)C(=O)c1ccc2nncn2c1` (stereo unspecified): the cytotoxicity at 10 µM is -1.37%.

Turning to `Cc1ccc(CN2CCCn3nnc(COCC4CC4)c3C2)s1`, the cytotoxicity at 10 µM is -6.51%.

For `COc1cc(C2(C(=O)N3CCN(CC(C)(C)O)CC3)CC2)ccc1C`, the cytotoxicity at 10 µM was -0.0264%.

For `c1cc(NCc2ccncc2)nc(C2CCCNC2)c1` (stereo unspecified), the cytotoxicity at 10 µM is -1.83%.

For `Cc1ccc(CNc2ccn(CCc3ccncc3)n2)s1`, the cytotoxicity at 10 µM is 21.8%.

For the compound `CS(=O)(=O)NCc1nnc2n1CCN(Cc1ccccn1)C2`, the cytotoxicity at 10 µM is -75.5%.

`CN(C)CC(=O)N1CCC2(CCc3ccc(-c4ccncc4)cc32)CC1`: the cytotoxicity at 10 µM is 6.34%.

Turning to `Cc1cc(=O)[nH]c(=O)n1Cc1ccccc1`, the cytotoxicity at 10 µM is -42.6%.

On to `Cn1cc(CN2C[C@H]3CCC[C@@H](CNc4nccn4C)[C@H]3C2)cn1`, for which the cytotoxicity at 10 µM was 10.9%.

On to `Cc1ccc2c(c1)CCC2NCc1c(C)nn(C)c1N1CCOCC1` (stereo unspecified), for which the cytotoxicity at 10 µM is -8.03%.

As for `O=C(NCCn1cccn1)c1nnc2ccccc2n1`, the cytotoxicity at 10 µM is -2.41%.

With `Cc1ccc(OCC(=O)Nc2cnccc2SCCCO)cc1C`, the cytotoxicity at 10 µM was -2.35%.

For `Cc1ccc2c(n1)N(CC(C)C)CCN(S(C)(=O)=O)C2`, the cytotoxicity at 10 µM was -65.7%.

On to `Cc1noc([C@H]2COC[C@H]3CN(C(=O)Cc4cccc(F)c4)C[C@H]32)n1`, for which the cytotoxicity at 10 µM was determined as 6.93%.

For `CN1CCN(c2ccnc3c(F)cc(Br)cc23)CC1`, the cytotoxicity at 10 µM is 27.2%.

For the compound `CC(C)NC(=O)CC1COC2(CCN(Cc3ccco3)CC2)C1` (stereo unspecified), the cytotoxicity at 10 µM is -0.567%.

Turning to `COc1ccccc1CN(Cc1cccc(C)c1)C(=O)[C@@H](N)CC(=O)O`, the cytotoxicity at 10 µM was -47.7%.
